Test results: ChEMBL document CHEMBL1811874, “The effect of sulfonate leaving groups on the hypoxia-selective toxicity of nitro analogs of the duocarmycins” (Bioorg Med Chem, 2011)
Converted amounts (≈) assume the structure as drawn.

Experiments:
[1] = Solubility in alphaMEM culture medium containing 5% FCS at 22 degC; format: physicochemical
Summary of the method: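 Solubility was measured in αMEM with 5% FCS, equilibrated with 5% CO₂/air, at 22 °C.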

[2] = tested on: SK-OV-3; experiment: Cytotoxicity against human SKOV3 cells assessed as reduction of cell density incubated for 4 hrs in oxic (aerobic) condition measured 5 days post dose by SRB assay; format: functional, cell-based
Summary of the method: (§1)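 Log-phase monolayers given a 4 h drug exposure under aerobic (20% O₂) or anoxic (<20 ppm O₂) conditions. Cells were then stained with sulforhodamine B 5 days later. IC50 was interpolated as the concentration that cut cell density to 50% of same-plate controls. Values are means of two to seven experiments.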

[3] = tested on: SK-OV-3; experiment: Cytotoxicity against human SKOV3 cells assessed as reduction of cell density incubated for 4 hrs in hypoxic (anoxic) condition measured 5 days post dose by SRB assay; format: functional, cell-based; summary of the method: as §1
[4] = tested on: SK-OV-3; experiment: Hypoxic cytotoxicity ratio, ratio of IC50 for human SKOV3 cells in oxic (aerobic) condition to IC50 for human SKOV3 cells in hypoxic (anoxic) conditions; format: functional
Summary of the method: (§2)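 HCR was calculated as IC50(oxic)/IC50(hypoxic) after 4 h drug exposure at 20% O₂ or <20 ppm O₂, with SRB read-out 5 days later.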

[5] = tested on: A549; experiment: Cytotoxicity against human A549 cells after 24 hrs; format: functional, cell-based; details: A549, 24 h
[6] = tested on: HT-29; experiment: Cytotoxicity against human HT-29 cells assessed as reduction of cell density incubated for 4 hrs in oxic (aerobic) condition measured 5 days post dose by SRB assay; format: functional, cell-based; summary of the method: as §1
[7] = tested on: HT-29; experiment: Cytotoxicity against human HT-29 cells assessed as reduction of cell density incubated for 4 hrs in hypoxic (anoxic) condition measured 5 days post dose by SRB assay; format: functional, cell-based; summary of the method: as §1
[8] = tested on: HT-29; experiment: Hypoxic cytotoxicity ratio, ratio of IC50 for human HT-29 cells in oxic (aerobic) condition to IC50 for human HT-29 cells in hypoxic (anoxic) conditions; format: functional; summary of the method: as §2
[9] = tested on: A549; experiment: Cytotoxicity against human A549 cells assessed as reduction of cell density incubated for 4 hrs in oxic (aerobic) condition measured 5 days post dose by SRB assay; format: functional, cell-based; summary of the method: as §1
[10] = tested on: A549; experiment: Cytotoxicity against human A549 cells assessed as reduction of cell density incubated for 4 hrs in hypoxic (anoxic) condition measured 5 days post dose by SRB assay; format: functional, cell-based; summary of the method: as §1
[11] = tested on: A549; experiment: Hypoxic cytotoxicity ratio, ratio of IC50 for human A549 cells in oxic (aerobic) condition to IC50 for human A549 cells in hypoxic (anoxic) conditions; format: functional; summary of the method: as §2
[12] = tested on: A549; experiment: Cytotoxicity against human A549 cells over-expressing human NADPH/cytochrome P450 oxidoreductase assessed as reduction of cell density incubated for 4 hrs in oxic (aerobic) condition measured 5 days post dose by SRB assay; format: functional, cell-based; summary of the method: as §1
[13] = tested on: A549; experiment: Cytotoxicity against human A549 cells ells over-expressing human NADPH/cytochrome P450 oxidoreductase assessed as reduction of cell density incubated for 4 hrs in hypoxic (anoxic) condition measured 5 days post dose by SRB assay; format: functional, cell-based; summary of the method: as §1
[14] = tested on: A549; experiment: Hypoxic cytotoxicity ratio, ratio of IC50 for human A549 cells ells over-expressing human NADPH/cytochrome P450 oxidoreductase in oxic (aerobic) condition to IC50 for human A549 cells ells over-expressing human NADPH/cytochrome P450 oxidoreductase in hypoxic (anoxic) conditions; format: functional; summary of the method: as §2
[15] = tested on: NCI-H460; experiment: Cytotoxicity against human H460 cells assessed as reduction of cell density incubated for 4 hrs in oxic (aerobic) condition measured 5 days post dose by SRB assay; format: functional, cell-based; summary of the method: as §1
[16] = tested on: NCI-H460; experiment: Cytotoxicity against human H460 cells assessed as reduction of cell density incubated for 4 hrs in hypoxic (anoxic) condition measured 5 days post dose by SRB assay; format: functional, cell-based; summary of the method: as §1
[17] = tested on: NCI-H460; experiment: Hypoxic cytotoxicity ratio, ratio of IC50 for human H460 cells in oxic (aerobic) condition to IC50 for human H460 cells in hypoxic (anoxic) conditions; format: functional; summary of the method: as §2
[18] = Cytotoxicity against human H1299 cells assessed as reduction of cell density incubated for 4 hrs in oxic (aerobic) condition measured 5 days post dose by SRB assay; format: functional, cell-based; details: NCI-H1299; summary of the method: as §1
[19] = Cytotoxicity against human H1299 cells assessed as reduction of cell density incubated for 4 hrs in hypoxic (anoxic) condition measured 5 days post dose by SRB assay; format: functional, cell-based; details: NCI-H1299; summary of the method: as §1
[20] = Hypoxic cytotoxicity ratio, ratio of IC50 for human H1299 cells in oxic (aerobic) condition to IC50 for human H1299 cells in hypoxic (anoxic) conditions; format: functional, NCI-H1299; summary of the method: as §2
[21] = tested on: C-33-A; experiment: Cytotoxicity against human C33A cells assessed as reduction of cell density incubated for 4 hrs in oxic (aerobic) condition measured 5 days post dose by SRB assay; format: functional, cell-based; summary of the method: as §1
[22] = tested on: C-33-A; experiment: Cytotoxicity against human C33A cells assessed as reduction of cell density incubated for 4 hrs in hypoxic (anoxic) condition measured 5 days post dose by SRB assay; format: functional, cell-based; summary of the method: as §1
[23] = tested on: C-33-A; experiment: Hypoxic cytotoxicity ratio, ratio of IC50 for human C33A cells in oxic (aerobic) condition to IC50 for human C33A cells in hypoxic (anoxic) conditions; format: functional; summary of the method: as §2
[24] = tested on: SiHa; experiment: Cytotoxicity against human SiHa cells assessed as reduction of cell density incubated for 4 hrs in oxic (aerobic) condition measured 5 days post dose by SRB assay; format: functional, cell-based; summary of the method: as §1
[25] = tested on: SiHa; experiment: Cytotoxicity against human SiHa cells assessed as reduction of cell density incubated for 4 hrs in hypoxic (anoxic) condition measured 5 days post dose by SRB assay; format: functional, cell-based; summary of the method: as §1
[26] = tested on: SiHa; experiment: Hypoxic cytotoxicity ratio, ratio of IC50 for human SiHa cells in oxic (aerobic) condition to IC50 for human SiHa cells in hypoxic (anoxic) conditions; format: functional; summary of the method: as §2
[27] = tested on: HCT-116; experiment: Cytotoxicity against human HCT116 cells assessed as reduction of cell density incubated for 4 hrs in oxic (aerobic) condition measured 5 days post dose by SRB assay; format: functional, cell-based; summary of the method: as §1
[28] = tested on: HCT-116; experiment: Cytotoxicity against human HCT116 cells assessed as reduction of cell density incubated for 4 hrs in hypoxic (anoxic) condition measured 5 days post dose by SRB assay; format: functional, cell-based; summary of the method: as §1
[29] = tested on: HCT-116; experiment: Hypoxic cytotoxicity ratio, ratio of IC50 for human HCT116 cells in oxic (aerobic) condition to IC50 for human HCT116 cells in hypoxic (anoxic) conditions; format: functional; summary of the method: as §2
[30] = tested on: A-375; experiment: Cytotoxicity against human A375 cells assessed as reduction of cell density incubated for 4 hrs in oxic (aerobic) condition measured 5 days post dose by SRB assay; format: functional, cell-based; summary of the method: as §1
[31] = tested on: A-375; experiment: Cytotoxicity against human A375 cells assessed as reduction of cell density incubated for 4 hrs in hypoxic (anoxic) condition measured 5 days post dose by SRB assay; format: functional, cell-based; summary of the method: as §1
[32] = tested on: A-375; experiment: Hypoxic cytotoxicity ratio, ratio of IC50 for human A375 cells in oxic (aerobic) condition to IC50 for human A375 cells in hypoxic (anoxic) conditions; format: functional; summary of the method: as §2
[33] = tested on: PC-3; experiment: Cytotoxicity against human PC3 cells assessed as reduction of cell density incubated for 4 hrs in oxic (aerobic) condition measured 5 days post dose by SRB assay; format: functional, cell-based; summary of the method: as §1
[34] = tested on: PC-3; experiment: Cytotoxicity against human PC3 cells assessed as reduction of cell density incubated for 4 hrs in hypoxic (anoxic) condition measured 5 days post dose by SRB assay; format: functional, cell-based; summary of the method: as §1
[35] = tested on: PC-3; experiment: Hypoxic cytotoxicity ratio, ratio of IC50 for human PC3 cells in oxic (aerobic) condition to IC50 for human PC3 cells in hypoxic (anoxic) conditions; format: functional; summary of the method: as §2

SMILES: COc1cc2cc(C(=O)N3CC(COS(=O)(=O)C4CCCCC4)c4c3cc(N)c3ccccc43)[nH]c2c(OC)c1OC (stereo not drawn)
- solubility [1]: 37 µM (≈ 22 µg/mL)
- IC50 [2]: 4.9 nM
- IC50 [3]: 6.5 nM
- Ratio IC50 [4]: 1

SMILES: CN(C)CCOc1ccc2[nH]c(C(=O)N3C[C@@H](CCl)c4c3cc(O)c3ccccc43)cc2c1
- IC50 [5]: 0.026 nM

SMILES: O=C(c1cc2cc(OCCO)ccc2[nH]1)N1CC(CCl)c2c1cc([N+](=O)[O-])c1ccccc21 (stereo not drawn)
- solubility [1]: 13 µM (≈ 6.06 µg/mL)
- IC50 [2]: 9300 nM
- IC50 [3]: 3300 nM
- Ratio IC50 [4]: 3.8
- IC50 [6]: 6600 nM
- IC50 [7]: 5700 nM
- Ratio IC50 [8]: 1.1

SMILES: COc1ccc2[nH]c(C(=O)N3CC(CCl)c4c3cc([N+](=O)[O-])c3ccccc43)cc2c1 (stereo not drawn)
- solubility [1]: 38 µM (≈ 16.6 µg/mL)
- IC50 [2]: 4800 nM
- IC50 [3]: 1540 nM
- Ratio IC50 [4]: 3.1
- IC50 [6]: 9700 nM
- IC50 [7]: 1300 nM
- Ratio IC50 [8]: 7.4

SMILES: COc1ccc(/C=C/C(=O)N2CC(CCl)c3c2cc([N+](=O)[O-])c2ccccc32)cc1O (stereo not drawn)
- solubility [1]: 9 µM (≈ 3.95 µg/mL)
- IC50 [2]: 890 nM
- IC50 [3]: 400 nM
- Ratio IC50 [4]: 3.3
- IC50 [6]: 1700 nM
- IC50 [7]: 590 nM
- Ratio IC50 [8]: 4.5

SMILES: COc1cc2cc(C(=O)N3CC(COS(C)(=O)=O)c4c3cc([N+](=O)[O-])c3ccccc43)[nH]c2c(OC)c1OC (stereo not drawn)
- solubility [1]: 69 µM (≈ 38.3 µg/mL)
- IC50 [2]: 2200 nM
- IC50 [3]: 140 nM
- Ratio IC50 [4]: 39
- IC50 [6]: 1500 nM
- IC50 [7]: 310 nM
- Ratio IC50 [8]: 4.6

SMILES: COc1cc2cc(C(=O)N3CC(COS(=O)(=O)C4CCCCC4)c4c3cc([N+](=O)[O-])c3ccccc43)[nH]c2c(OC)c1OC (stereo not drawn)
- solubility [1]: 70 µM (≈ 43.7 µg/mL)
- IC50 [2]: 16000 nM
- IC50 [3]: 190 nM
- Ratio IC50 [4]: 146
- IC50 [6]: 9900 nM
- IC50 [7]: 440 nM
- Ratio IC50 [8]: 26

SMILES: CN(C)CCOc1ccc2[nH]c(C(=O)N3CC(COS(=O)(=O)C4CCCCC4)c4c3cc([N+](=O)[O-])c3ccccc43)cc2c1 (stereo not drawn)
- solubility [1]: 22 µM (≈ 13.7 µg/mL)
- IC50 [2]: 470 nM
- IC50 [3]: 300 nM
- Ratio IC50 [4]: 1.5
- IC50 [6]: 410 nM
- IC50 [7]: 200 nM
- Ratio IC50 [8]: 2.3

SMILES: COc1cc2cc(C(=O)N3CC(COS(=O)(=O)Cc4ccccc4)c4c3cc([N+](=O)[O-])c3ccccc43)[nH]c2c(OC)c1OC (stereo not drawn)
- solubility [1]: 17 µM (≈ 10.7 µg/mL)
- IC50 [2]: 12000 nM
- IC50 [3]: 82 nM
- Ratio IC50 [4]: 246
- IC50 [6]: 9800 nM
- IC50 [7]: 360 nM
- Ratio IC50 [8]: 37
- IC50 [9]: 1080 nM
- IC50 [10]: 400 nM
- Ratio IC50 [11]: 3.73
- IC50 [12]: 930 nM
- IC50 [13]: 95 nM
- Ratio IC50 [14]: 16.5
- IC50 [15]: 250 nM
- IC50 [16]: 100 nM
- Ratio IC50 [17]: 7.19
- IC50 [18]: 510 nM
- IC50 [19]: 160 nM
- Ratio IC50 [20]: 3.6
- IC50 [21]: 430 nM
- IC50 [22]: 33 nM
- Ratio IC50 [23]: 15.6
- IC50 [24]: 3000 nM
- IC50 [25]: 450 nM
- Ratio IC50 [26]: 30.1
- IC50 [27]: 530 nM
- IC50 [28]: 50 nM
- Ratio IC50 [29]: 12.1
- IC50 [30]: 1230 nM
- IC50 [31]: 410 nM
- Ratio IC50 [32]: 4.12
- IC50 [33]: 1900 nM
- IC50 [34]: 210 nM
- Ratio IC50 [35]: 10.2

SMILES: CN(C)CCOc1ccc2[nH]c(C(=O)N3CC(COS(=O)(=O)Cc4ccccc4)c4c3cc([N+](=O)[O-])c3ccccc43)cc2c1 (stereo not drawn)
- solubility [1]: 91 µM (≈ 57.2 µg/mL)
- IC50 [2]: 270 nM
- IC50 [3]: 150 nM
- Ratio IC50 [4]: 1.8
- IC50 [6]: 240 nM
- IC50 [7]: 80 nM
- Ratio IC50 [8]: 4
